Data as given in ChEMBL document CHEMBL1126076, “Synthesis and thromboxane A2/prostaglandin H2 receptor antagonistic activity of phenol derivatives” (J Med Chem, 1992).
Each block holds one molecule with its values, some of them ahead of it.

Legend:
[1] = test system: Thromboxane A2 receptor (Cavia porcellus); assay: Inhibition of specific binding of [3H]U-46619 to TXA2/PGH2 receptor in guinea pig platelet membrane
Cavia porcellus [2] = assay: The compound was tested in vivo for the inhibition of U-46619-induced bronchoconstriction in guinea pig, 1 hr after oral administration at a dose of 5 mg/Kg.; type: functional; conditions: PIG1, po
How it was run: (§1)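 Guinea pigs received drug suspended in 5% gum arabic orally 1 h before U-46619 challenge. The result is percent inhibition of bronchoconstriction versus control, tested with Dunnett's test.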

Homo sapiens [3] = species: Homo sapiens; assay: Concentration required to reduced U-46619-induced aggregation of human platelet by 50%.; type: functional
How it was run: (§2)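 Healthy male volunteers, medication-free for at least 10 days, gave blood into 3.8% sodium citrate. PRP was adjusted to 400000 platelets/µL with PPP, preincubated at 37 °C for 2 min, then given drug or vehicle for 2 min. Aggregation was triggered with submaximal U-46619 (1–3 µM) and read photometrically (Born).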

Oryctolagus cuniculus [4] = species: Oryctolagus cuniculus; assay: Concentration required to reduced U-46619-induced contraction of the rabbit aorta by 50%.; type: functional
Cavia porcellus [5] = assay: The compound was tested in vivo for the inhibition of U-46619-induced bronchoconstriction in guinea pig, 1 hr after oral administration at a dose of 0.31 mg/Kg.; type: functional; conditions: PIG1, po
How it was run: as §1

Homo sapiens [6] = species: Homo sapiens; assay: Concentration required to reduced U-46619-induced aggregation of human platelet by 50%.(values in parentheses are 95% confidence limits); type: functional
How it was run: as §2

Oryctolagus cuniculus [7] = species: Oryctolagus cuniculus; assay: Concentration required to reduced U-46619-induced contraction of the rabbit aorta by 50%.(values in parentheses are 95% confidence limits); type: functional
Rattus norvegicus [8] = assay: The compound was tested in vivo for the inhibition of U-46619-induced bronchoconstriction in rat, 1 hr after oral administration at a dose of 1.25 mg/Kg.; type: functional
How it was run: (§3)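 Male Sprague-Dawley rats received drug suspended in 5% gum arabic orally 1 h before U-46619 (30 µg/kg, iv). Bronchoconstriction was recorded by the Konzett-Rössler method and expressed as percent inhibition versus control, tested with Dunnett's test.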

Rattus norvegicus [9] = assay: The compound was tested in vivo for the inhibition of U-46619-induced bronchoconstriction in rat, 1 hr after oral administration at a dose of 5 mg/Kg.; type: functional
How it was run: as §3

Cavia porcellus [10] = assay: The compound was tested in vivo for the inhibition of U-46619-induced bronchoconstriction in guinea pig, 1 hr after oral administration at a dose of 1.25 mg/Kg.; type: functional; conditions: PIG1, po
How it was run: as §1

Cavia porcellus [11] = species: Cavia porcellus; assay: Compound was evaluated for inhibition of specific binding of [3H]U-46619 to guinea pig platelet membrane.; type: functional
How it was run: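 Guinea pig blood was drawn by cardiac puncture into 0.315% citrate plus 1 mM aspirin (final). PRP platelets were washed in 25 mM Tris-HCl/5 mM MgCl2 pH 7.4, sonicated, and the 100000 g pellet used at 1 mg/mL protein. Membranes were incubated with 4 nM [3H]U-46619 and drug at 25 °C for 30 min, then filtered and counted. The IC50 is for specific binding, with 2–6 replicates per dose.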

Cavia porcellus [12] = assay: Compound was tested in vivo for the inhibition of U-46619-induced bronchoconstriction in guinea pig, 1 hr after oral administration at a dose of 5 mg/Kg.; type: functional; conditions: PIG1, po, read-out: Inhibition
How it was run: as §1

Cavia porcellus [13] = assay: compound was tested in vivo for the inhibition of U-46619-induced bronchoconstriction in guinea pig, 1 hr after oral administration at a dose of 1.25 mg/Kg.; type: functional; conditions: PIG1, po
How it was run: as §1

Oryctolagus cuniculus [14] = species: Oryctolagus cuniculus; assay: Concentration required to reduced U-46619-induced contraction of the rabbit aorta by 50%; type: functional
Rattus norvegicus [15] = assay: Compound was tested in vivo for the inhibition of U-46619-induced bronchoconstriction in rat, 1 hr after oral administration at a dose of 5 mg/Kg.; type: functional; conditions: read-out: Inhibition
How it was run: as §3

Homo sapiens [16] = species: Homo sapiens; assay: Concentration required to reduced U-46619-induced aggregation of human platelet by 50%; type: functional
How it was run: as §2

- IC50 [1]: 130 nM
Compound: Cc1c(C)c(C)c(C(CCCCCC(=O)O)c2ccc(F)cc2)c(O)c1C (stereo unspecified)

- IC50 (Homo sapiens [3]): 1400 nM
- IC50 (Oryctolagus cuniculus [4]): 190 nM
Compound: Cc1c(C)c(C=O)c(C)c(C(CCCCCC(=O)O)c2ccccc2)c1O (stereo unspecified)
- inhibition in vivo at 5 mg/kg (Cavia porcellus [2]): 30%

- IC50 [1]: 820 nM
Compound: Cc1c(C)c(CO)c(C)c(C(CCCCCC(=O)O)c2ccccc2)c1O (stereo unspecified)

- IC50 [1]: 3200 nM
Compound: Cc1c(C)c(C(=O)O)c(C)c(C(CCCCCC(=O)O)c2ccc(F)cc2)c1O (stereo unspecified)

- IC50 [1]: 840 nM
Compound: Cc1c(C)c(Cl)c(C)c(C(CCCCCC(=O)O)c2ccc(F)cc2)c1O (stereo unspecified)

- IC50 [1]: 340 nM
Compound: COCc1c(C)c(C)c(O)c(C(CCCCCC(=O)O)c2ccc(F)cc2)c1C (stereo unspecified)

- IC50 [1]: 450 nM
Compound: Cc1cc(C)c(C(CCCCCC(=O)O)c2ccc(F)cc2)c(O)c1C (stereo unspecified)

- IC50 (Homo sapiens [6]): 79 nM
- IC50 (Oryctolagus cuniculus [7]): 32 nM
- IC50 [1]: 32 nM
Compound: Cc1c(C)c(CO)c(C)c(C(CCCCCC(=O)O)c2ccc(F)cc2)c1O (stereo unspecified)
- inhibition in vivo at 0.31 mg/kg (Cavia porcellus [5]): 57%
- inhibition in vivo at 1.25 mg/kg (Rattus norvegicus [8]): < 40%
- inhibition in vivo at 5 mg/kg (Rattus norvegicus [9]): < 65%

- IC50 (Cavia porcellus [11]): 4.4 nM
- IC50 (Homo sapiens [3]): 310 nM
- IC50 (Oryctolagus cuniculus [4]): 10 nM
Compound: Cc1c(C)c(C=O)c(C)c(C(CCCCCC(=O)O)c2ccc(F)cc2)c1O (stereo unspecified)
- inhibition in vivo at 0.31 mg/kg (Cavia porcellus [5]): 33%
- inhibition in vivo at 1.25 mg/kg (Cavia porcellus [10]): < 67%
- inhibition in vivo at 5 mg/kg (Cavia porcellus [2]): 84%
- inhibition in vivo at 1.25 mg/kg (Rattus norvegicus [8]): < 54%
- inhibition in vivo at 5 mg/kg (Rattus norvegicus [9]): 68%

- IC50 [1]: 79 nM
Compound: Cc1c(O)c(C(CCCCCC(=O)O)c2ccc(F)cc2)c(C)c2c1CC(=O)C2 (stereo unspecified)
- inhibition in vivo at 5 mg/kg (Cavia porcellus [2]): < 42%

- IC50 (Cavia porcellus [11]): 80 nM
- IC50 (Homo sapiens [6]): 69 nM
- IC50 (Oryctolagus cuniculus [7]): 270 nM
- IC50 [1]: 80 nM
Compound: CC(=O)c1c(C)c(C)c(O)c(C(CCCCCC(=O)O)c2ccc(F)cc2)c1C (stereo unspecified)
- inhibition in vivo at 1.25 mg/kg (Cavia porcellus [10]): 22%
- inhibition in vivo at 5 mg/kg (Cavia porcellus [2]): 76%
- inhibition in vivo at 5 mg/kg (Rattus norvegicus [9]): 42%

- IC50 (Oryctolagus cuniculus [14]): 230 nM
- IC50 (Homo sapiens [16]): 310 nM
- IC50 [1]: 49 nM
Compound: Cc1c(O)c(C(CCCCCC(=O)O)c2ccc(F)cc2)c(C)c2c1CCC2 (stereo unspecified)
- inhibition in vivo at 5 mg/kg (Cavia porcellus [12]): 76%
- inhibition in vivo at 1.25 mg/kg (Cavia porcellus [13]): 37%
- inhibition in vivo at 5 mg/kg (Rattus norvegicus [15]): 48%

- IC50 [1]: 240 nM
Compound: Cc1cc(C)c(O)c(C(CCCCCC(=O)O)c2ccc(F)cc2)c1C (stereo unspecified)

- IC50 [1]: 160 nM
Compound: Cc1c(C)c2c(c(C(CCCCCC(=O)O)c3ccc(F)cc3)c1O)CCC2 (stereo unspecified)

- IC50 (Cavia porcellus [11]): 13 nM
- IC50 (Homo sapiens [6]): 78 nM
- IC50 (Oryctolagus cuniculus [7]): 27 nM
- IC50 [1]: 13 nM
Compound: Cc1c(C)c2c(c(C(CCCCCC(=O)O)c3ccc(F)cc3)c1O)CCC2=O (stereo unspecified)
- inhibition in vivo at 0.31 mg/kg (Cavia porcellus [5]): -3%
- inhibition in vivo at 1.25 mg/kg (Cavia porcellus [10]): 59%
- inhibition in vivo at 5 mg/kg (Cavia porcellus [2]): < 95%
- inhibition in vivo at 1.25 mg/kg (Rattus norvegicus [8]): < 50%
- inhibition in vivo at 5 mg/kg (Rattus norvegicus [9]): 78%

- IC50 [1]: 190 nM
Compound: CCCCC(=O)c1c(C)c(C)c(O)c(C(CCCCCC(=O)O)c2ccc(F)cc2)c1C (stereo unspecified)

- IC50 [1]: 250 nM
Compound: CC(=O)c1c(C)c(C)c(C(CCCCCC(=O)O)c2ccc(F)cc2)c(O)c1C (stereo unspecified)

- IC50 [1]: 200 nM
Compound: Cc1c(C)c(Br)c(C)c(C(CCCCCC(=O)O)c2ccc(F)cc2)c1O (stereo unspecified)

- IC50 [1]: 650 nM
Compound: Cc1c(C)c(C(CCCCCC(=O)O)c2ccc(F)cc2)c(O)c(C)c1CO (stereo unspecified)

- IC50 [1]: 76 nM
Compound: Cc1c(C)c2c(c(C(CCCCCC(=O)O)c3ccc(F)cc3)c1O)CCCC2=O (stereo unspecified)

- IC50 [1]: 250 nM
Compound: Cc1c(C)c(CCO)c(C)c(C(CCCCCC(=O)O)c2ccc(F)cc2)c1O (stereo unspecified)

- IC50 (Homo sapiens [3]): 640 nM
- IC50 (Oryctolagus cuniculus [4]): 120 nM
- IC50 [1]: 62 nM
Compound: O=C(O)Cc1ccc(CCNS(=O)(=O)c2ccc(Cl)cc2)cc1 [DALTROBAN]
- inhibition in vivo at 1.25 mg/kg (Cavia porcellus [10]): 36%
- inhibition in vivo at 5 mg/kg (Cavia porcellus [2]): < 84%
- inhibition in vivo at 5 mg/kg (Rattus norvegicus [9]): < 73%
